What was measured:
Assay type in all cases: functional
Conditions in all cases: read-out: GI
[1] = tested on: BT-549; test: Growth inhibition of human BT549 cells at 10 uM relative to control
Method in brief: (§1)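 Each cell line in a 60-line human tumour panel exposed to one 10 μM concentration. Growth inhibition percentage computed as 100 minus the percentage activity relative to control.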

[2] = tested on: HCC 2998; test: Growth inhibition of human HCC2998 cells at 10 uM relative to control; method in brief: as §1
[3] = tested on: Malme-3M; test: Growth inhibition of human MALME-3M cells at 10 uM relative to control; method in brief: as §1
[4] = tested on: NCI-H522; test: Growth inhibition of human NCI-H522 cells at 10 uM relative to control; method in brief: as §1
[5] = tested on: SNB-75; test: Growth inhibition of human SNB75 cells at 10 uM relative to control
Method in brief: (§2)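 Single-dose screen across the 60-cell-line human tumor panel at 10 μM. Growth inhibition is reported as a percentage, taken as 100 minus the % growth relative to untreated control.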

[6] = tested on: RPMI-8226; test: Growth inhibition of human RPMI8226 cells at 10 uM relative to control; method in brief: as §1
[7] = tested on: TK-10; test: Growth inhibition of human TK10 cells at 10 uM relative to control; method in brief: as §2
[8] = tested on: SF-295; test: Growth inhibition of human SF295 cells at 10 uM relative to control; method in brief: as §1
[9] = tested on: UO-31; test: Growth inhibition of human UO31 cells at 10 uM relative to control; method in brief: as §2
[10] = tested on: NCI-H322M; test: Growth inhibition of human NCI-H322M cells at 10 uM relative to control; method in brief: as §1
[11] = tested on: U-251; test: Growth inhibition of human U251 cells at 10 uM relative to control; method in brief: as §2
[12] = tested on: PC-3; test: Growth inhibition of human PC3 cells at 10 uM relative to control; method in brief: as §1
[13] = tested on: CAKI-1; test: Growth inhibition of human CAKI-1 cells at 10 uM relative to control; method in brief: as §1
[14] = tested on: CCRF-CEM; test: Growth inhibition of human CCRF-CEM cells at 10 uM relative to control; method in brief: as §1
[15] = tested on: HOP-62; test: Growth inhibition of human HOP62 cells at 10 uM relative to control; method in brief: as §1
[16] = tested on: UACC-62; test: Growth inhibition of human UACC62 cells at 10 uM relative to control; method in brief: as §2
[17] = tested on: SF-539; test: Growth inhibition of human SF539 cells at 10 uM relative to control; method in brief: as §1
[18] = tested on: A498; test: Growth inhibition of human A498 cells at 10 uM relative to control; method in brief: as §1
[19] = tested on: MDA-MB-435; test: Growth inhibition of human MDA-MB-435 cells at 10 uM relative to control; method in brief: as §1
[20] = tested on: HCT-15; test: Growth inhibition of human HCT15 cells at 10 uM relative to control; method in brief: as §1
[21] = tested on: SK-OV-3; test: Growth inhibition of human SKOV3 cells at 10 uM relative to control; method in brief: as §1
[22] = tested on: T47D; test: Growth inhibition of human T47D cells at 10 uM relative to control; method in brief: as §2
[23] = tested on: EKVX; test: Growth inhibition of human EKVX cells at 10 uM relative to control; method in brief: as §1
[24] = tested on: M14; test: Growth inhibition of human M14 cells at 10 uM relative to control; method in brief: as §1
[25] = tested on: SNB-19; test: Growth inhibition of human SNB19 cells at 10 uM relative to control; method in brief: as §2
[26] = tested on: OVCAR-5; test: Growth inhibition of human OVCAR5 cells at 10 uM relative to control; method in brief: as §1
[27] = tested on: SF-268; test: Growth inhibition of human SF268 cells at 10 uM relative to control; method in brief: as §1
[28] = tested on: KM12; test: Growth inhibition of human KM12 cells at 10 uM relative to control; method in brief: as §1

Q: Which results are given for `Cc1ccccc1-n1c(C)nc2cc(N)ccc2c1=S`?
A: inhibition of growth at 10 µM [1]: 8%; inhibition of growth at 10 µM [2]: 16.6%; inhibition of growth at 10 µM [3]: 17%; inhibition of growth at 10 µM [4]: 4%; inhibition of growth at 10 µM [5]: 15.5%; inhibition of growth at 10 µM [6]: 4%; inhibition of growth at 10 µM [7]: 10%; inhibition of growth at 10 µM [8]: 16.6%; inhibition of growth at 10 µM [9]: 22%; inhibition of growth at 10 µM [10]: 11.1%; inhibition of growth at 10 µM [11]: 6%; inhibition of growth at 10 µM [12]: 9.5%; inhibition of growth at 10 µM [13]: 5%; inhibition of growth at 10 µM [14]: 9.5%; inhibition of growth at 10 µM [15]: 5.5%; inhibition of growth at 10 µM [16]: 9%; inhibition of growth at 10 µM [17]: 2%; inhibition of growth at 10 µM [18]: 20%; inhibition of growth at 10 µM [19]: 9.8%; inhibition of growth at 10 µM [20]: 2.5%; inhibition of growth at 10 µM [21]: 5%; inhibition of growth at 10 µM [22]: 11%; inhibition of growth at 10 µM [23]: 15.2%; inhibition of growth at 10 µM [24]: 4%; inhibition of growth at 10 µM [25]: 2%; inhibition of growth at 10 µM [26]: 10%; inhibition of growth at 10 µM [27]: 10.6%; inhibition of growth at 10 µM [28]: 8.3%
